# Results: ChEMBL document CHEMBL1136700, “Identification of a broad-spectrum azasordarin with improved pharmacokinetic properties” (Bioorg Med Chem Lett, 2003)
# Key:
# Candida albicans = test: Minimum inhibitory concentration (MIC) to Candida albicans after 48 hr; assay type: functional
# In short: (§1)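 Antifungal susceptibility read visually; MIC taken as lowest drug concentration giving 90–100% inhibition of visible growth relative to drug-free controls, read over 48 h, or after 24 h where footnoted. Organisms: C. parapsilosis, C. albicans, Cryptococcus neoformans, C. glabrata, Aspergillus fumigatus, Aspergillus flavus.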
# Aspergillus fumigatus = test: Minimum inhibitory concentration (MIC) to Aspergillus fumigatus after 48 hr; assay type: functional; in short: as §1
# Aspergillus flavus = test: Minimum inhibitory concentration (MIC) against Aspergillus flavus after 24 hours; assay type: functional; in short: as §1
# Candida parapsilosis = test: Minimum inhibitory concentration (MIC) to Candida parapsilosis after 48 hr; assay type: functional; in short: as §1
# Nakaseomyces glabratus = test: Minimum inhibitory concentration (MIC) to Candida glabrata after 48 hours; assay type: functional; in short: as §1
# Cryptococcus neoformans = test: Minimum inhibitory concentration against Cryptococcus neoformans after 48 hours; assay type: functional; in short: as §1
# [1] = Half life period was measured upon intravenous administration (5 mg/kg); assay type: ADME, organism-based; conditions: in vivo
# In short: (§2)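 Mice dosed iv at 5 mg/kg or orally at 20 mg/kg, n = 3; drug concentrations measured in plasma/serum over time to derive half-life, Cmax, total body clearance, steady-state volume and oral bioavailability.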
# [2] = Total body clearance was determined; assay type: ADME, organism-based; conditions: in vivo; in short: as §2
# [3] = Volume of steady state concentration was determined; assay type: ADME, organism-based; conditions: in vivo; read-out: Vss; in short: as §2
# [4] = Half life period was measured upon oral administration (20 mg/kg); assay type: ADME, organism-based; conditions: in vivo; in short: as §2
# [5] = Oral bioavailability; assay type: ADME, organism-based; conditions: eutheria, in vivo; in short: as §2
# [6] = Maximum plasma concentration was determined; assay type: ADME, organism-based; in short: as §2
# [7] = Aspergillus fumigatus, 48 h, read-out: MIC
# [8] = Aspergillus flavus, 24 h, read-out: MIC
# [9] = Lodderomyces parapsilosis, 48 h, read-out: MIC
# [10] = Nakaseomyces glabratus, 48 h, read-out: MIC
SMILES,MIC (Candida albicans),MIC (Aspergillus fumigatus; [7]),MIC (Aspergillus flavus; [8]),MIC (Candida parapsilosis; [9]),MIC (Nakaseomyces glabratus; [10]),MIC (Cryptococcus neoformans),half-life [1],clearance [2],Vd [3],half-life [4],bioavailability [5],Cmax [6],MIC (Aspergillus fumigatus),MIC (Aspergillus flavus),MIC (Candida parapsilosis),MIC (Nakaseomyces glabratus)
C=C(C#N)CN1C[C@H](OCC23C[C@@H]4[C@H](C)CC[C@H]4C4(C=O)CC2C=C(C(C)C)[C@@]34C(=O)O)OC[C@H]1C,0.25 µg/mL,> 128 µg/mL,128 µg/mL,> 128 µg/mL,1 µg/mL,4 µg/mL,,,,,,,,,,
CC(C)C1=CC2CC3(C=O)[C@@H]4CC[C@@H](C)[C@H]4CC2(CO[C@H]2CN(CC4CC4)[C@H](C)CO2)[C@]13C(=O)O,2 µg/mL,> 128 µg/mL,> 128 µg/mL,> 128 µg/mL,8 µg/mL,> 128 µg/mL,,,,,,,,,,
C=C(Cl)CN1C[C@H](OCC23C[C@@H]4[C@H](C)CC[C@H]4C4(C=O)CC2C=C(C(C)C)[C@@]34C(=O)O)OC[C@H]1C(C)C,< 0.06 µg/mL,32 µg/mL,2 µg/mL,2 µg/mL,< 0.06 µg/mL,< 0.06 µg/mL,1.6 h,20 mL/min/kg,1.6 L/kg,3.1 h,83%,3880 ng/mL,,,,
CC(C)C1=CC2CC3(C=O)[C@@H]4CC[C@@H](C)[C@H]4CC2(CO[C@H]2CN(C4C=CCCC4)[C@H](C)CO2)[C@]13C(=O)O (some centres not stated),2 µg/mL,> 128 µg/mL,> 128 µg/mL,> 128 µg/mL,8 µg/mL,> 128 µg/mL,,,,,,,,,,
CC(C)CN1C[C@H](OCC23C[C@@H]4[C@H](C)CC[C@H]4C4(C=O)CC2C=C(C(C)C)[C@@]34C(=O)O)OC[C@H]1C,< 0.06 µg/mL,> 128 µg/mL,> 128 µg/mL,> 128 µg/mL,1 µg/mL,32 µg/mL,,,,,,,,,,
CC(C)C1=CC2CC3(C=O)[C@@H]4CC[C@@H](C)[C@H]4CC2(CO[C@H]2CN(C/C=C\Cl)[C@H](C)CO2)[C@]13C(=O)O,0.125 µg/mL,> 128 µg/mL,> 128 µg/mL,> 128 µg/mL,1 µg/mL,128 µg/mL,,,,,,,,,,
CC(C)=CCN1C[C@H](OCC23C[C@@H]4[C@H](C)CC[C@H]4C4(C=O)CC2C=C(C(C)C)[C@@]34C(=O)O)OC[C@H]1C,0.25 µg/mL,> 128 µg/mL,> 128 µg/mL,> 128 µg/mL,8 µg/mL,> 128 µg/mL,,,,,,,,,,
C=C(Cl)CN1C[C@H](OCC23C[C@@H]4[C@H](C)CC[C@H]4C4(C=O)CC2C=C(C(C)C)[C@@]34C(=O)O)OC[C@H]1C,< 0.06 µg/mL,32 µg/mL,0.5 µg/mL,1 µg/mL,0.125 µg/mL,< 0.06 µg/mL,1.8 h,95 mL/min/kg,7.1 L/kg,2.1 h,100%,5950 ng/mL,32 µg/mL,0.5 µg/mL,1 µg/mL,0.125 µg/mL

# Further lines, results first:
MIC (Candida albicans),MIC (Aspergillus fumigatus; [7]),MIC (Aspergillus flavus; [8]),MIC (Candida parapsilosis; [9]),MIC (Nakaseomyces glabratus; [10]),MIC (Cryptococcus neoformans),half-life [1],clearance [2],Vd [3],half-life [4],bioavailability [5],Cmax [6],MIC (Aspergillus fumigatus),MIC (Aspergillus flavus),MIC (Candida parapsilosis),MIC (Nakaseomyces glabratus),SMILES
< 0.06 µg/mL,> 128 µg/mL,8 µg/mL,8 µg/mL,0.125 µg/mL,0.125 µg/mL,,,,,,,,,,,C=C(C)CN1C[C@H](OCC23C[C@@H]4[C@H](C)CC[C@H]4C4(C=O)CC2C=C(C(C)C)[C@@]34C(=O)O)OC[C@H]1C
< 0.06 µg/mL,> 128 µg/mL,> 128 µg/mL,4 µg/mL,< 0.06 µg/mL,0.5 µg/mL,,,,,,,,,,,COc1ccc(CN2C[C@H](OCC34C[C@@H]5[C@H](C)CC[C@H]5C5(C=O)CC3C=C(C(C)C)[C@@]45C(=O)O)OC[C@H]2C)cc1
< 0.06 µg/mL,> 128 µg/mL,> 128 µg/mL,> 128 µg/mL,1 µg/mL,> 128 µg/mL,,,,,,,,,,,CC(C)C1=CC2CC3(C=O)[C@@H]4CC[C@@H](C)[C@H]4CC2(CO[C@H]2CN(C/C=C\Br)[C@H](C)CO2)[C@]13C(=O)O
< 0.06 µg/mL,> 128 µg/mL,4 µg/mL,8 µg/mL,0.125 µg/mL,> 128 µg/mL,0.44 h,13 mL/min/kg,0.49 L/kg,,,,,,,,C=C(Cl)CN1C[C@H](OCC23C[C@@H]4[C@H](C)CC[C@H]4C4(C=O)CC2C=C(C(C)C)[C@@]34C(=O)O)O[C@H](C)C1
< 0.06 µg/mL,64 µg/mL,1 µg/mL,8 µg/mL,0.25 µg/mL,0.5 µg/mL,,,,,,,,,,,C=C(Cl)CN1C[C@H](OCC23C[C@@H]4[C@H](C)CC[C@H]4C4(C=O)CC2C=C(C(C)C)[C@@]34C(=O)O)O[C@H](C)[C@H]1C
